In ChEMBL document CHEMBL1165856, “Naftifine-analogues as anti-Trypanosoma cruzi agents” (Eur J Med Chem, 2010):
In brackets after ≈: the same amount, converted by molar mass. Several values for one entry are separate records, joined by “and”; a condition that tells them apart may be missing. Identical values can stand only once.

How the values were obtained:
[1] = Selectivity index, ratio of ID50 for mouse J774 cells to ID50 for Trypanosoma cruzi Tulahuen 2; format: toxicity, cell-based; conditions: J774 cells versus Trypanosoma cruzi Tulahuen 2
In short: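 Selectivity index is the ID50 in J-774 macrophages (48 h MTT) divided by the ID50 against Tulahuen 2 epimastigotes (day-5 A600 growth).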

[2] = Cytotoxicity against mouse J774 cells after 48 hrs by MTT assay; format: cell-based; conditions: read-out: ID50
In short: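 J-774 macrophages were seeded at 1 × 10⁵ cells/well in RPMI 1640 with 20% heat-inactivated FCS and left to attach for 48 h at 37 °C in 5% CO₂. Cells were then exposed to compounds for 48 h. MTT was added at 0.4 mg/mL final, formazan was dissolved in DMSO, and A595 was read. ID50 is the concentration cutting control absorbance by 50%, averaged over three experiments.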

[3] = system: Trypanosoma cruzi; assay: Antitrypanosomal activity against Trypanosoma cruzi Tulahuen 2; format: functional; conditions: read-out: ID50 (the source's name)
In short: (§1)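 Epimastigotes were grown at 28 °C in BHI-tryptose with 5% FBS. Stationary-phase parasites are inoculated at 8 × 10⁶ cells/mL into medium containing increasing drug concentrations from DMSO stock (final DMSO ≤0.4%; vehicle control). Growth is followed by A600. ID50 is the concentration that halves the day-5 absorbance ratio relative to control.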

[4] = system: Trypanosoma cruzi; assay: Antitrypanosomal activity against Trypanosoma cruzi CL Brener; format: functional; conditions: read-out: ID50 (the source's name); in short: as §1
[5] = system: Cryptococcus neoformans; assay: Antifungal activity against Cryptococcus neoformans ATCC 32264 after 48 hrs; format: functional
In short: (§2)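 CLSI M27-A2 broth microdilution in RPMI 1640 buffered to pH 7.0 with MOPS. Inoculum is 10³ CFU/mL from Sabouraud-grown yeasts. Compound is two-fold serially diluted, final DMSO ≤1%. Incubated at 35 °C in a moist, dark chamber and read visually at 48 h. MIC is the lowest concentration giving total growth inhibition.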

[6] = system: Candida tropicalis; assay: Antifungal activity against Candida tropicalis C 131 2000 after 48 hrs; format: functional; in short: as §2
[7] = system: Candida albicans; assay: Antifungal activity against Candida albicans ATCC 10231 after 48 hrs; format: functional; conditions: ATCC 10231, 48 h; in short: as §2
[8] = system: Trichophyton mentagrophytes; assay: Antifungal activity against Trichophyton mentagrophytes ATCC 9972 after 48 hrs; format: functional; conditions: ATCC 9972, 48 h
In short: (§3)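 Dermatophytes were tested by CLSI M38-A microdilution in MOPS-buffered RPMI 1640 at pH 7.0. Inoculum is 10³ CFU/mL, with two-fold serial compound dilutions and final DMSO ≤1%. Trays are kept at 28–30 °C in a moist, dark chamber. MIC is the lowest concentration with total growth inhibition, read visually when control growth allows.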

[9] = system: Trichophyton rubrum; assay: Antifungal activity against Trichophyton rubrum C 113 after 48 hrs; format: functional; conditions: C 113, 48 h; in short: as §3
[10] = system: Saccharomyces cerevisiae; assay: Antifungal activity against Saccharomyces cerevisiae ATCC 9763 after 48 hrs; format: functional; conditions: ATCC 9763, 48 h; in short: as §2
[11] = system: Aspergillus niger; assay: Antifungal activity against Aspergillus niger ATCC 9029 after 48 hrs; format: functional; conditions: ATCC 9029, 48 h
In short: (§4)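 Aspergillus spp. were tested by CLSI M38-A broth microdilution in RPMI 1640 with MOPS at pH 7.0. Spore inoculum is 10³ CFU/mL, with two-fold compound dilutions and final DMSO ≤1%. Incubated at 35 °C in a moist, dark chamber. MIC is read visually as total growth inhibition, at a time set by growth of the control fungus.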

[12] = system: Nannizzia gypsea; assay: Antifungal activity against Microsporum gypseum C 115 after 48 hrs; format: functional; conditions: C 115, 48 h; in short: as §3
[13] = system: Aspergillus flavus; assay: Antifungal activity against Aspergillus flavus ATCC 9170 after 48 hrs; format: functional; conditions: ATCC 9170, 48 h; in short: as §4
[14] = system: Aspergillus fumigatus; assay: Antifungal activity against Aspergillus fumigatus ATCC 26934 after 48 hrs; format: functional; conditions: ATCC 26934, 48 h; in short: as §4
[15] = system: Trypanosoma cruzi; assay: Antitrypanosomal activity against Trypanosoma cruzi Tulahuen 2 at 25 uM; format: functional
In short: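 Tulahuen 2 epimastigotes (8 × 10⁶ cells/mL, 28 °C, BHI-tryptose with 5% FBS) were exposed to a single drug concentration, with final DMSO ≤0.4% and a vehicle control. Percent growth inhibition = {1 − [(Ap − A0p)/(Ac − A0c)]} × 100, using A600 of drug and control cultures at day 0 and day 5.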

[16] = Cryptococcus neoformans, ATCC 32264, 48 h, read-out: MIC
[17] = Candida tropicalis, C 131 2000, 48 h, read-out: MIC

IC50 [3] [µM]	IC50 [4] [µM]	MIC [5, 16] [µg/mL]	MIC [6, 17] [µg/mL]	MIC [7] [µg/mL]	MIC [8] [µg/mL]	MIC [9] [µg/mL]	MIC [10] [µg/mL]	MIC [11] [µg/mL]	MIC [12] [µg/mL]	MIC [13] [µg/mL]	MIC [14] [µg/mL]	SMILES	selectivity ratio [1]	CC50 at 48 h [2] [µM]	MFC [8] [µg/mL]	MFC [9] [µg/mL]	MFC [12] [µg/mL]	also measured
22.6	16.9	–	–	–	–	–	–	–	–	–	–	CN(C/C=C/c1ccccc1)Cc1ccc2no[n+]([O-])c2c1	< 4.4	< 100	–	–	–	–
3.8	7.9	62.5 (≈ 134 µM)	125 (≈ 268 µM)	125 (≈ 268 µM)	62.5 (≈ 134 µM)	62.5 (≈ 134 µM)	62.5 (≈ 134 µM)	> 250	62.5 (≈ 134 µM)	> 250	> 250	COc1nn(CCOCCN2CCN(C/C=C/c3ccccc3)CC2)c2ccc([N+](=O)[O-])cc12	< 26.3	< 100	125 (≈ 268 µM)	125 (≈ 268 µM)	125 (≈ 268 µM)	MFC ([5]; Cryptococcus neoformans, ATCC 32264, 48 h): 62.5 µg/mL (≈ 134 µM); MIC [6]: 125 µg/mL (≈ 268 µM); MFC [7]: 125 µg/mL (≈ 268 µM); MFC [10]: 62.5 µg/mL (≈ 134 µM)
10.6	4.5	–	> 250	> 250	62.5 (≈ 116 µM)	62.5 (≈ 116 µM)	> 250	> 250	62.5 (≈ 116 µM)	> 250	> 250	O=[N+]([O-])c1ccc2c(c1)c(OCc1ccccc1)nn2CCCCCN1CCN(C/C=C/c2ccccc2)CC1	< 9.4	< 100	125 (≈ 232 µM)	125 (≈ 232 µM)	125 (≈ 232 µM)	MIC [5]: 62.5 µg/mL and 31.2 µg/mL
–	–	> 250	> 250	> 250	> 250	> 250	> 250	> 250	> 250	> 250	> 250	C=CCNC(=S)N/N=C/c1ccc2no[n+]([O-])c2c1	–	–	–	–	–	inhibition at 25 µM [15]: 33%
